Measured values from ChEMBL document CHEMBL3232894, “Discovery of AMG 925, a FLT3 and CDK4 dual kinase inhibitor with preferential affinity for the activated state of FLT3” (J Med Chem, 2014).

Legend:
[1] = target: Cyclin-dependent kinase 4/cyclin D1 (Homo sapiens, UniProt P11802); test: Inhibition of CDK4/cyclin D1 (unknown origin) using Rb as substrate after 60 mins by scintillation counting analysis in presence of [r-33P]ATP; format: protein-complex assay
[2] = target: Cyclin-dependent kinase 1/cyclin B1 (Homo sapiens, UniProt P06493); test: Inhibition of CDK1/cyclin B (unknown origin) using histone H1 as substrate after 60 mins by scintillation counting analysis in presence of [r-33P]ATP; format: protein-complex assay
[3] = target: T1, Receptor-type tyrosine-protein kinase FLT3 (Homo sapiens, UniProt P36888); test: Inhibition of GST-fused human FLT3 cytoplasmic domain (amino acids 564 to 993) using Ulight-JAK1 as substrate after 1 hr by TR-FRET assay
T1 sequence (P36888 whole entry): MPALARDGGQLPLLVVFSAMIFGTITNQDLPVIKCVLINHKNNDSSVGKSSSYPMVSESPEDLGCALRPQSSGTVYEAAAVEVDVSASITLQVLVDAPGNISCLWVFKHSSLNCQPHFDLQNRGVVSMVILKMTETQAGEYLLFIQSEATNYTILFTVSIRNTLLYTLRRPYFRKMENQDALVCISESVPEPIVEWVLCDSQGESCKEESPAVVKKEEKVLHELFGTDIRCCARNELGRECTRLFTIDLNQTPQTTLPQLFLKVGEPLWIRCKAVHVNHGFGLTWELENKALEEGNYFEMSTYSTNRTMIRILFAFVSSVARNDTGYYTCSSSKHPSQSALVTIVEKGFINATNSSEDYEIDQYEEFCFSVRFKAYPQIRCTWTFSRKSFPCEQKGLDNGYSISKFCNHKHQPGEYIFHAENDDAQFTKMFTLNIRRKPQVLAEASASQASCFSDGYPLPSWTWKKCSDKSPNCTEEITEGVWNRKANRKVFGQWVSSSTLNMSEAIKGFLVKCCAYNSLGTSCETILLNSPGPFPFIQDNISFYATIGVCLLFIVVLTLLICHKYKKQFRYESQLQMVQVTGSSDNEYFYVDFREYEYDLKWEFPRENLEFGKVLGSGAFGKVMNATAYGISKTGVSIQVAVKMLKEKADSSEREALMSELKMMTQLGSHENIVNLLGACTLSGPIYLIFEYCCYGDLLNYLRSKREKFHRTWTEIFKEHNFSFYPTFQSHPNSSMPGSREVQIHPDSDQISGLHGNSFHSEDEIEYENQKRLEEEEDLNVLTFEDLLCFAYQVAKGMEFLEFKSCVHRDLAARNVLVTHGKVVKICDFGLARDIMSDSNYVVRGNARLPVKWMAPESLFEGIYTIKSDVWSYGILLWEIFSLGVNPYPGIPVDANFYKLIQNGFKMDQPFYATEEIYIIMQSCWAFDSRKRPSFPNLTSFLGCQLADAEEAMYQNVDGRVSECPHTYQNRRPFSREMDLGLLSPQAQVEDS

[4] = Antiproliferative activity against Rb-negative human MDA-MB-436 cells assessed as incorporation of [3H]thymidine into DNA after 72 hrs by beta-plate counting analysis; format: functional
CYP3A4 = CYP3A4 (Homo sapiens, UniProt P08684); test: Inhibition of CYP3A4 (unknown origin) at 3 uM; format: ADME
COLO 205 = test: Antiproliferative activity against Rb-positive human COLO205 cells assessed as incorporation of [14C]thymidine into DNA after 72 hrs by beta-plate counting analysis
MOLM-13 [5] = test: Antiproliferative activity against human MOLM13 cells harboring FLT3 ITD mutant assessed as incorporation of [3H]thymidine into DNA after 72 hrs by beta-plate counting analysis; format: functional, cell-based
Cytochrome P450 3A4 = Cytochrome P450 3A4 (Homo sapiens, UniProt P08684); test: Inhibition of CYP3A4 (unknown origin); format: ADME
[6] = Clearance in iv dosed rat; format: ADME, organism-based; settings: in vivo
In short: (§1)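 Intravenous and oral (gavage, solution) PK in rat, dog and cynomolgus monkey. The rat vehicle for both routes was water/acetate/tween at pH 4, 96/3/1 (v/v/v). Dog and monkey iv doses used 40% PG aqueous solution at pH 2, and their oral doses used 20% captisol aqueous solution.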

[7] = Oral bioavailability in rat; format: ADME, organism-based; settings: in vivo; in short: as §1
[8] = Drug uptake in CrTac:NCR-Foxn1nu (NCR) nude mouse at 150 mg/kg, po after 3 hrs; format: ADME, organism-based; parameters: dose 150 mg/kg, route oral; settings: in vivo, read-out: Drug uptake
In short: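 Total plasma drug concentration in mouse PK studies, taken 3 h after a 150 mg/kg oral dose.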

U-937 [9] = test: Antiproliferative activity against human U937 cells assessed as incorporation of [3H]thymidine into DNA after 72 hrs by beta-plate counting analysis
U-937 [10] = test: Induction of apoptosis in human U937 cells harboring wild type FLT3 at 1 uM after 48 hrs by Annexin V/Sytox Green staining based flow cytometry; format: functional
In short: (§2)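 MOLM13, sorafenib-resistant MOLM13 and U937 cells were each exposed to compound at 1 μM for 48 h. Cells were then stained with Annexin V/Sytox Green and analysed by flow cytometry. Readout is apoptotic cells as a percentage of all cells analysed.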

MOLM-13 [11] = test: Induction of apoptosis in human MOLM13 cells harboring FLT3 ITD mutant at 1 uM after 48 hrs by Annexin V/Sytox Green staining based flow cytometry; format: functional; in short: as §2
MOLM-13 [12] = test: Induction of apoptosis in sorafenib-resistant human MOLM13 cells harboring FLT3 ITD+D835Y mutant at 1 uM after 48 hrs by Annexin V/Sytox Green staining based flow cytometry; format: functional; in short: as §2
MOLM-13 [13] = test: cells; settings: Homo sapiens

Cyclin-dependent kinase 4/cyclin D1, sequence (P11802 whole entry): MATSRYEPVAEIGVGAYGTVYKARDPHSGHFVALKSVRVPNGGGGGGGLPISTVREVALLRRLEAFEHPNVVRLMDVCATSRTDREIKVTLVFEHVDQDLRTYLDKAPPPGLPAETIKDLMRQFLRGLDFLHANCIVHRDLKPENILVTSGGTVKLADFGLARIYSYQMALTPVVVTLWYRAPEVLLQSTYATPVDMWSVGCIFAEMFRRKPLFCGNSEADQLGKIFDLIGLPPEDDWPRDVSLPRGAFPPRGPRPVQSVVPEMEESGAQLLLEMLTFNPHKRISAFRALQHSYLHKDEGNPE
Cyclin-dependent kinase 4/cyclin D1, sequence (P24385 whole entry, further chain): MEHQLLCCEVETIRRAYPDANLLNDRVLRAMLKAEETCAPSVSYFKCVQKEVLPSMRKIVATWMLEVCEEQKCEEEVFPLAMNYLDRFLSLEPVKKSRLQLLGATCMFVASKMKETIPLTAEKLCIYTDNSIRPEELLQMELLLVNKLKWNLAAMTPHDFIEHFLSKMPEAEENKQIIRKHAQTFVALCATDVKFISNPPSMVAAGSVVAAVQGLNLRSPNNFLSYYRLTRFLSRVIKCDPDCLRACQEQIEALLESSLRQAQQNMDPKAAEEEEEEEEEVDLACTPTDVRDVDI
CYP3A4, sequence (P08684 whole entry): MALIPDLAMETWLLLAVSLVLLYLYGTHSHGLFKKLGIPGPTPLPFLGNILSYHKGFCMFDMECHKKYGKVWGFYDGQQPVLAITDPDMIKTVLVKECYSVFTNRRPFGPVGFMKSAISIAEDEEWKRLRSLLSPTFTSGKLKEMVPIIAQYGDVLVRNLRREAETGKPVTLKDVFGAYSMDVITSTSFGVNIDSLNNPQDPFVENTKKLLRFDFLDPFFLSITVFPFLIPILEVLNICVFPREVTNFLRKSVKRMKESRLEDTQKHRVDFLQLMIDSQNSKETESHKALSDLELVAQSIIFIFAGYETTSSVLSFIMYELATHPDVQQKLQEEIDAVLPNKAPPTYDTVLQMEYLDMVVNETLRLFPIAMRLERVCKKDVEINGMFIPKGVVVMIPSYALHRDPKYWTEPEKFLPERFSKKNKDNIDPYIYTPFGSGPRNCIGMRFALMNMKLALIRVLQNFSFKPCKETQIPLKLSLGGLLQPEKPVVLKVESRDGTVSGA
Cytochrome P450 3A4, sequence (P08684 whole entry): as above
Cyclin-dependent kinase 1/cyclin B1, sequence (P06493 whole entry, the tested form may be a part): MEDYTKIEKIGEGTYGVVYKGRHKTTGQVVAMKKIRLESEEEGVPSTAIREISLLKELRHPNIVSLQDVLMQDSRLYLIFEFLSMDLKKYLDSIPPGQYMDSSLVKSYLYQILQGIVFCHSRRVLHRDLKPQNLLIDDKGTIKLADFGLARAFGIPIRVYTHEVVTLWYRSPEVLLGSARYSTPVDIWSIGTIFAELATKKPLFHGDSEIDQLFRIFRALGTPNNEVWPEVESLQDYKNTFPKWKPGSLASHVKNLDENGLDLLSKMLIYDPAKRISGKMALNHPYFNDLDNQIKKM
Cyclin-dependent kinase 1/cyclin B1, sequence (P14635 whole entry, further chain, the tested form may be a part): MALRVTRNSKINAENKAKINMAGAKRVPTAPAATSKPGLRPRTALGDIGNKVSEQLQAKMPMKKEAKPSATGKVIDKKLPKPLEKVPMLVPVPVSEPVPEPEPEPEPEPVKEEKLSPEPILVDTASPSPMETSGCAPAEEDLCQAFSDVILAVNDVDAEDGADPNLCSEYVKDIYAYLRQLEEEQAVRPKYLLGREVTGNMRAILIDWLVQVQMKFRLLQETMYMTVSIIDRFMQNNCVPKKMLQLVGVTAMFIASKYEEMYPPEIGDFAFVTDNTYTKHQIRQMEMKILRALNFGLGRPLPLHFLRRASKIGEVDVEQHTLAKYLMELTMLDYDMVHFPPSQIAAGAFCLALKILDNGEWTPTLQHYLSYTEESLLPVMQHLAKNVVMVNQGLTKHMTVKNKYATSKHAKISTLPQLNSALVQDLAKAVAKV

| Structure (SMILES) | IC50 [1] | IC50 [2] | IC50 [3] | IC50 [4] | inhibition at 3 µM (CYP3A4) | IC50 (COLO 205) | IC50 (MOLM-13 [5]) | IC50 (Cytochrome P450 3A4) | clearance [6] | bioavailability [7] | concentration at 3 h [8] | IC50 (U-937 [9]) | Activity (U-937 [10]) | Activity (MOLM-13 [11]) | Activity (MOLM-13 [12]) | IC50 (MOLM-13 [13]) |
| --- | --- | --- | --- | --- | --- | --- | --- | --- | --- | --- | --- | --- | --- | --- | --- | --- |
| c1cc2c3cnc(Nc4ccc(N5CCNCC5)cn4)nc3n(C3CCCCC3)c2cn1 | 0.005 µM | 6.53 µM | 0.002 µM | 0.54 µM | 82% | 0.032 µM | – | – | – | – | – | – | – | – | – | – |
| CC1CCC(n2c3cnccc3c3cnc(Nc4ccc(N5CCNCC5)cn4)nc32)CC1 (mixture of isomers) | 0.001 µM | 5.2 µM | 0.002 µM | 1.02 µM | 46% | 0.055 µM | – | – | – | – | – | – | – | – | – | – |
| C[C@H]1CC[C@H](n2c3cnccc3c3cnc(Nc4ccc(N5CCNCC5)cn4)nc32)CC1 | 0.007 µM | 2.66 µM | 0.002 µM | 1.21 µM | 20% | 0.02 µM | 0.013 µM | > 10 µM | – | – | – | – | – | – | – | – |
| c1cc2c3cnc(Nc4ccc(N5CCNCC5)cn4)nc3n(C3CCCC3)c2nn1 | 0.051 µM | 4.78 µM | 0.095 µM | 7.05 µM | < 10% | 0.051 µM | – | > 10 µM | 5.6 L/h/kg | – | – | – | – | – | – | – |
| CN(C)C1CCN(c2ccc(Nc3ncc4c5ccncc5n([C@H]5CC[C@H](C)CC5)c4n3)nc2)CC1 | 0.002 µM | 3.29 µM | 0.002 µM | 1.25 µM | – | 0.01 µM | 0.01 µM | – | 2.1 L/h/kg | 44% | – | – | – | – | – | – |
| C[C@@H](CO)n1c2cnccc2c2cnc(Nc3ccc(N4CCNCC4)cn3)nc21 | 0.04 µM | 12.8 µM | 0.043 µM | 30 µM | 17% | 1.24 µM | – | > 10 µM | – | – | – | – | – | – | – | – |
| CC1(C)CCC(n2c3cnccc3c3cnc(Nc4ccc(N5CCNCC5)cn4)nc32)CC1 | 0.001 µM | 2.91 µM | 0.017 µM | 2.01 µM | 51% | 0.028 µM | 0.035 µM | 9.5 µM | – | – | – | – | – | – | – | – |
| C[C@H]1CC[C@H](n2c3cnccc3c3cnc(Nc4ccc(N5CCN(C(=O)CO)CC5)nn4)nc32)CC1 | 0.003 µM | 1.05 µM | 0.008 µM | 1.19 µM | – | 0.031 µM | 0.037 µM | – | 0.12 L/h/kg | 22% | 10.9 µM | – | – | – | – | – |
| O=c1[nH]ccc2c3cnc(Nc4ccc(N5CCNCC5)cn4)nc3n(C3CCCC3)c12 | 0.005 µM | 10 µM | 0.017 µM | 2.1 µM | 18% | 0.12 µM | 0.005 µM | – | – | – | – | – | – | – | – | – |
| CNC(=O)c1cc(Oc2ccc(NC(=O)Nc3ccc(Cl)c(C(F)(F)F)c3)cc2)ccn1 [SORAFENIB] | – | – | – | – | – | > 3 µM | 0.005 µM | – | – | – | – | > 3 µM | 8.76% | 84.6% | 5.16% | > 3 µM |
| CC1(C)CCCC(n2c3cnccc3c3cnc(Nc4ccc(N5CCNCC5)cn4)nc32)C1 (configuration not stated) | 0.003 µM | 2.96 µM | 0.003 µM | 1.62 µM | 90% | 0.033 µM | 0.01 µM | – | – | – | – | – | – | – | – | – |
| CC(=O)c1c(C)c2cnc(Nc3ccc(N4CCNCC4)cn3)nc2n(C2CCCC2)c1=O [PALBOCICLIB] | – | – | – | – | – | 0.036 µM | 0.096 µM | – | – | – | – | 0.14 µM | 9.09% | 16.95% | 8.35% | 0.096 µM |
| O[C@H]1CC[C@H](n2c3cnccc3c3cnc(Nc4ccc(N5CCNCC5)cn4)nc32)CC1 | 0.003 µM | 3.41 µM | 0.005 µM | 2.61 µM | 70% | 0.066 µM | 0.025 µM | – | – | – | – | – | – | – | – | – |
| N#Cc1nccc2c3cnc(Nc4ccc(N5CCNCC5)cn4)nc3n(C3CCCC3)c12 | 0.027 µM | 30 µM | 0.046 µM | 1.38 µM | – | 0.35 µM | 0.062 µM | – | – | – | – | – | – | – | – | – |
| c1cc2c3cnc(Nc4ccc(N5CCNCC5)cn4)nc3n(C3CCCC3)c2cn1 | 0.003 µM | 3 µM | 0.014 µM | 1.76 µM | 90% | 0.025 µM | 0.005 µM | 0.55 µM | 0.98 L/h/kg | 9.4% | – | – | – | – | – | – |
| Cc1nccc2c3cnc(Nc4ccc(N5CCNCC5)cn4)nc3n(C3CCCC3)c12 | 0.02 µM | 2.26 µM | 0.022 µM | 3.42 µM | < 10% | 0.28 µM | 0.005 µM | > 10 µM | – | – | – | – | – | – | – | – |
| Fc1nccc2c3cnc(Nc4ccc(N5CCNCC5)cn4)nc3n(C3CCCC3)c12 | 0.003 µM | 7.56 µM | 0.011 µM | 2.61 µM | < 10% | 0.052 µM | 0.021 µM | > 10 µM | 2.1 L/h/kg | – | – | – | – | – | – | – |
| C[C@H]1CC[C@H](n2c3cnccc3c3cnc(Nc4ccc(N5CCC(N)CC5)cn4)nc32)CC1 | 0.002 µM | 0.41 µM | 0.001 µM | 1.2 µM | – | 0.005 µM | 0.008 µM | – | – | – | – | – | – | – | – | – |
| CS(=O)(=O)CC1CCN(c2ccc(Nc3ncc4c5ccncc5n([C@H]5CC[C@H](C)CC5)c4n3)nn2)CC1 | 0.009 µM | 3.97 µM | 0.008 µM | 10 µM | – | 0.019 µM | 0.03 µM | – | 0.2 L/h/kg | 23% | – | – | – | – | – | – |
| C[C@H]1CC[C@H](n2c3cnccc3c3cnc(Nc4ccc(N5CCC6(CC5)CCS(=O)(=O)C6)nn4)nc32)CC1 | 0.004 µM | 1.63 µM | 0.005 µM | 10 µM | – | 0.038 µM | 0.032 µM | – | 0.54 L/h/kg | 38% | 11.6 µM | – | – | – | – | – |
| C[C@H]1CC[C@H](n2c3cnccc3c3cnc(Nc4ccc(N5CCC6(CCC(=O)N6)CC5)cn4)nc32)CC1 | 0.003 µM | 1.77 µM | 0.003 µM | 7.23 µM | – | 0.031 µM | 0.021 µM | – | 1.3 L/h/kg | 48% | 14.7 µM | – | – | – | – | – |
| C[C@H]1CC[C@H](n2c3cnccc3c3cnc(Nc4ccc(N5CCNCC5)nc4)nc32)CC1 | 0.003 µM | 0.024 µM | 0.0003 µM | 0.038 µM | – | 0.007 µM | 0.005 µM | – | – | – | – | – | – | – | – | – |
| C[C@H]1CC[C@H](n2c3cnccc3c3cnc(Nc4ccc(N5CCNCC5)nn4)nc32)CC1 | 0.002 µM | 1.53 µM | 0.006 µM | 1.01 µM | – | 0.022 µM | 0.013 µM | – | 0.35 L/h/kg | 11% | – | – | – | – | – | – |
| COc1nc(Nc2ncc3c4ccncc4n([C@H]4CC[C@H](C)CC4)c3n2)ccc1N1CCC2(CCC(=O)N2)CC1 | 0.013 µM | 1.06 µM | 0.0006 µM | 7.5 µM | – | 0.044 µM | 0.004 µM | – | 0.91 L/h/kg | 65% | – | – | – | – | – | – |
